For orientation: pKa means the pH at which an ionisable group is half protonated.

The record followed here is ChEMBL document CHEMBL1123488, “Agents for the treatment of brain edema. 2. [(2,3,9,9a-Tetrahydro-3-oxo-9a-substituted-1H-fluoren-7-yl)oxy]+ ++alkanoi c acids and some of their analogues” (J Med Chem, 1986).

Series [1] in a line: % distribution in octanol versus pH7.4 buffer. The following applies: pH 7.4. The class given is physicochemical.
Series [2] can be described thus: Dissociation constant (pKa) (determined in 30% EtOH). The class given is physicochemical.
For a further series, the species on record is Felis catus. Briefly: In vitro concentration required for 50% inhibition of swelling of cat cerebrocortical slices. It is filed as functional. The following applies: read-out: I50. The gist of the method: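 Cat cortical slices were weighed and incubated 60 min at 22 °C in 27 mM K+ medium, with HCO3- added for the last 40 min and inhibitor present throughout. Swelling = (final − initial wet weight)/initial wet weight × 100. The HCO3−-dependent increment was taken as the target. I50 is the molarity giving 50% inhibition, read from the concentration–response curve.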

For the molecule `CCCC12CCC(=O)C=C1c1c(cc(SCC(=O)O)c(Cl)c1Cl)C2` (configuration not stated), the Distribution in series [1] is 99%. For the same molecule, the pKa in series [2] is 4.7. Besides, the IC50 in the series filed under Felis catus (Felis catus) was greater than 1000 nM.
On the same counts, the results for `CCC12CCC(=O)C=C1c1c(cc(OCC(=O)OCCN3CCOCC3)c(Cl)c1Cl)C2` (configuration not stated) are 98.6%, 5.08 and greater than 10 nM.
On to `CCCC12CCC(=O)C=C1c1c(cc(OCC(=O)O)c(Cl)c1Cl)C2` (single isomer, unassigned; (-)), for which, in the series listed under Felis catus, the IC50 worked out at 10000 nM.
On to `CCCC12CCC(=O)C=C1c1c(cc(OCC(=O)OC)c(Cl)c1Cl)C2` (configuration not stated), for which the Distribution in series [1] is greater than 99.9%. The IC50 in the series listed under Felis catus (Felis catus) was found to be 0.002 nM.
Consider `CCOC(=O)COc1cc2c(c(Cl)c1Cl)C1=CC(=O)CCC1(CC)C2` (single isomer, unassigned; (+)), for which the Distribution in series [1] is given as greater than 99.9%. For the same molecule, the IC50 in the series listed under Felis catus was 0.1 nM.
In turn, `CCCC12CCC(=O)C=C1c1c(cc(OCCCC(=O)O)c(Cl)c1Cl)C2` (configuration not stated) came in with a Distribution in series [1] of 99.8%. This molecule showed a pKa in series [2] of 3.7. In the series listed under Felis catus (Felis catus), the IC50 turned out to be 3 nM.
Regarding `CCC12CCC(=O)C=C1c1c(cc(OCC(=O)OC)c(Cl)c1Cl)C2` (configuration not stated), the Distribution in series [1] is 99.5%. Further, the IC50 in the series filed under Felis catus (Felis catus) stood at 20 nM.
In the case of `CCC12CCC(=O)C=C1c1c(cc(OCC(=O)OCC(C)=O)c(Cl)c1Cl)C2` (configuration not stated), in series [1], the Distribution is listed as greater than 99.9%. The IC50 in the series listed under Felis catus (Felis catus) was 1 nM.
`CCC12CCC(=O)C=C1c1c(cc(OCC(=O)OC(C)(C)C(=O)O)c(Cl)c1Cl)C2` (stereo in doubt; 16b-9) gave a Distribution in series [1] of 95%. The molecule also had a pKa in series [2] of 3.8. Also, the IC50 in the series filed under Felis catus (Felis catus) was found to be 1 nM.
In series [1], `CCC12CCC(=O)C=C1c1c(cc(OCC(=O)OC(C)(C)C(=O)O)c(Cl)c1Cl)C2` (stereo in doubt; (+)-16b-9) showed a Distribution of 96%. Also, in the series filed under Felis catus, the IC50 was 0.5 nM.
`CCCC12CCC(=O)C=C1c1c(cc(OCC(=O)NN(C)C)c(Cl)c1Cl)C2` (configuration not stated) came in with a Distribution in series [1] of 99.7%. Further, in series [2], the pKa amounted to 3.9. Moreover, in the series filed under Felis catus (Felis catus), the IC50 is greater than 100 nM.
`CCC12CCC(=O)C=C1c1c(cc(OCC(=O)OCC3CCC(CO)O3)c(Cl)c1Cl)C2` (configuration not stated): the Distribution in series [1] is listed as 99.7%. The IC50 in the series listed under Felis catus (Felis catus) stood at 1000 nM.
As to `CCCC12CC(=O)C=C1c1c(cc(OCC(=O)O)c(Cl)c1Cl)C2` (configuration not stated), the Distribution in series [1] was found to be 88%. This molecule also came in with a pKa in series [2] of 3.84. The IC50 in the series listed under Felis catus (Felis catus) is 100 nM.
Turning to `CCC12CCC(=O)C=C1c1c(cc(OCC(=O)O)c(Cl)c1Cl)C2` (stereo in doubt; 5b), in the series listed under Felis catus, the IC50 is 30 nM.
`CCCC12CCC(=O)C(C)=C1c1c(cc(OCC(=O)O)c(Cl)c1Cl)C2` (configuration not stated) displayed a Distribution in series [1] of 98%. For the same molecule, the pKa in series [2] came to 3.5. Also, in the series listed under Felis catus (Felis catus), the IC50 is greater than 100 nM.
Turning to `CCCC12CCC(=O)C=C1c1c(cc(OCC(=O)NCCN(C)C)c(Cl)c1Cl)C2` (configuration not stated), in series [1], the Distribution worked out at 99.7%. Moreover, the pKa in series [2] is 7.7. In the series listed under Felis catus (Felis catus), the IC50 was greater than 1000 nM.
`CCC12CCC(=O)C=C1c1c(cc(OCC(=O)OCc3cccnc3)c(Cl)c1Cl)C2` (configuration not stated) came in with a Distribution in series [1] greater than 99.9%. Besides, the pKa in series [2] stood at 3.32. The IC50 in the series filed under Felis catus (Felis catus) is 0.1 nM.
Turning to `CCCC12CCC(C(C)=O)=C1c1c(cc(OCC(=O)O)c(Cl)c1Cl)C2` (configuration not stated), the Distribution in series [1] turned out to be 95%. The molecule further had a pKa in series [2] of 4.1. The IC50 in the series listed under Felis catus (Felis catus) came to 100 nM.
As to `CCC12CCC(=O)C=C1c1c(cc(OCC(=O)O)c(Cl)c1Cl)C2` (single isomer, unassigned; (+)), the IC50 in the series listed under Felis catus amounted to 10 nM.
The molecule `CCCCC12CCC(=O)C=C1c1c(cc(OCC(=O)O)c(Cl)c1Cl)C2` (configuration not stated) came in with a Distribution in series [1] of 98%. For the same molecule, the pKa in series [2] was 3.5. Also, the IC50 in the series filed under Felis catus (Felis catus) was greater than 10 nM.
In series [1], `CCC12CCC(=O)C=C1c1c(cc(OCC(=O)OCCCO)c(Cl)c1Cl)C2` (configuration not stated) had a Distribution of 99.3%. Also, the IC50 in the series listed under Felis catus (Felis catus) was found to be 0.7 nM.
Regarding `CCOC(=O)COc1cc2c(c(Cl)c1Cl)C1=CC(=O)CCC1(CC)C2` (single isomer, unassigned; (-)), the IC50 in the series filed under Felis catus was greater than 10000 nM.
`CCC12C=CC(=O)C=C1c1c(cc(OCC(=O)O)c(Cl)c1Cl)C2` (configuration not stated): in series [1], the Distribution is given as 79%. Moreover, in series [2], the pKa was determined as 3.7. In addition, the IC50 in the series filed under Felis catus (Felis catus) was greater than 10 nM.
As for `CC(C)C12CCC(=O)C=C1c1c(cc(OCC(=O)O)c(Cl)c1Cl)C2` (configuration not stated), the Distribution in series [1] is listed as 89%. This molecule also registered a pKa in series [2] of 3.83. In addition, in the series listed under Felis catus (Felis catus), the IC50 is greater than 100 nM.
`C=CC12CCC(=O)C=C1c1c(cc(OCC(=O)O)c(Cl)c1Cl)C2` (configuration not stated) gave a Distribution in series [1] of 70%. Moreover, the pKa in series [2] turned out to be 3.5. The IC50 in the series filed under Felis catus (Felis catus) is greater than 10 nM.
On the same counts, the results for `CCC12CCC(=O)C=C1c1c(cc(OCc3nn[nH]n3)c(Cl)c1Cl)C2` (configuration not stated) are 95%, 3.72 and greater than 100 nM.
`CCC12CCC(=O)C=C1c1c(cc(OCC(=O)OCC(=O)O)c(Cl)c1Cl)C2` (stereo in doubt; 16b-8) had a Distribution in series [1] of 91%. The molecule also displayed a pKa in series [2] of 3.8. Further, in the series filed under Felis catus (Felis catus), the IC50 was 6 nM.
Consider `CCC12CCC(=O)C=C1c1c(cc(OCC(=O)OCC3COC(C)(C)O3)c(Cl)c1Cl)C2` (configuration not stated), for which the Distribution in series [1] was 99.9%. Moreover, the IC50 in the series listed under Felis catus (Felis catus) is greater than 10 nM.
Take `CCCC12CCC(=O)C=C1c1c(cc(OCC(=O)OC(C)(C)C(=O)O)c(Cl)c1Cl)C2` (single isomer, unassigned; (+)): the Distribution in series [1] is on record as 98%. For the same molecule, the pKa in series [2] was 3.8. Moreover, the IC50 in the series listed under Felis catus (Felis catus) turned out to be 0.004 nM.
The molecule `O=C(O)COc1cc2c(c(Cl)c1Cl)C1=CC(=O)CCC1(C1CCCC1)C2` (configuration not stated) registered a Distribution in series [1] of 97%. In addition, the pKa in series [2] was determined as 3.83. In addition, in the series filed under Felis catus (Felis catus), the IC50 worked out at 1 nM.
Regarding `CCC12CCC(=O)C=C1c1c(cc(OCC(=O)O)c(Cl)c1Cl)C2` (stereo in doubt; (-)-5b), the Distribution in series [1] worked out at 81%. The same molecule gave a pKa in series [2] of 3.6. Also, the IC50 in the series listed under Felis catus stood at 30000 nM.
In series [1], `CCOC(=O)COc1cc2c(c(Cl)c1Cl)C1=CC(=O)CCC1(CC)C2` (stereo in doubt; 16b-1) came in with a Distribution greater than 99.8%. Besides, the IC50 in the series listed under Felis catus was 0.2 nM.
`CCC12CCC(=O)C=C1c1c(cc(OCCCC(=O)O)c(Cl)c1Cl)C2` (configuration not stated) returned a Distribution in series [1] of 99.2%. The molecule further yielded a pKa in series [2] of 3.7. Further, in the series filed under Felis catus (Felis catus), the IC50 is greater than 10000 nM.
Regarding `CCCC12CCC(=O)C=C1c1c(cc(OCC(=O)O)c(C)c1C)C2` (configuration not stated), the Distribution in series [1] amounted to 49%. In series [2], this molecule came in with a pKa of 4.3. In addition, the IC50 in the series listed under Felis catus (Felis catus) is 100 nM.
For `CC12CCC(=O)C=C1c1c(cc(OCC(=O)O)c(Cl)c1Cl)C2` (configuration not stated), in that order: 62%, 3.75 and 10 nM.
`CCCC12CCC(=O)C=C1c1ccc(OCC(=O)O)cc1C2` (configuration not stated) had a Distribution in series [1] of 49%. This molecule also showed a pKa in series [2] of 4.05. Further, the IC50 in the series filed under Felis catus (Felis catus) is 50 nM.
Take `CCCC12CCC(=O)C=C1c1c(cc(OCC(=O)O)c(Cl)c1Cl)C2` (stereo in doubt; 5c): the Distribution in series [1] was 93%. Further, in series [2], the pKa was 3.6. For the same molecule, in the series listed under Felis catus, the IC50 came out at 0.04 nM.
`CCC12CCC(=O)C=C1c1c(cc(OCC(=O)OCC(=O)O)c(Cl)c1Cl)C2` (stereo in doubt; (+)-16b-8): in series [1], the Distribution was 83%. In addition, the IC50 in the series filed under Felis catus worked out at 3 nM.
On to `CCCC12CCC(=O)C=C1c1c(cc(OCC(=O)OC(CC)(CC)C(=O)O)c(Cl)c1Cl)C2` (single isomer, unassigned; (+)), for which the Distribution in series [1] is on record as greater than 99.9%. In series [2], this molecule registered a pKa of 3.4. For the same molecule, the IC50 in the series filed under Felis catus (Felis catus) is 0.04 nM.
As to `CCCC12CCC(=O)C=C1c1c(cc(O)c(Cl)c1Cl)C2` (single isomer, unassigned; (+)), the Distribution in series [1] was 11%. The molecule further gave a pKa in series [2] of 6.18. The IC50 in the series listed under Felis catus (Felis catus) is greater than 10000 nM.
